Our source for the MIC and Activity values is ChEMBL document CHEMBL3994602, “Termisoflavones A-C, Isoflavonoid Glycosides from Termite-Associated Streptomyces sp. RB1” (2016).

One assay relates to Candida albicans. Kind of assay: Antifungal activity against Candida albicans SC5314 by CLSI M27-A3 broth microdilution method. Type of assay: functional. Put shortly: (§1)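 MICs were determined by broth microdilution following CLSI standard M27-A3, with fluconazole as the positive control.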
For orientation: In broth dilution the organism is exposed to a series of concentrations in liquid medium.

The test system of a further assay is Staphylococcus aureus. Kind of assay: Antibacterial activity against Staphylococcus aureus NCTC 8325-4 by EUCAST method. Type of assay: functional. In a few lines: (§2)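 Minimal inhibitory concentrations were determined by the EUCAST method, with streptomycin sulfate as the positive control.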
For the next assay, the system named is Cryptococcus neoformans. Kind of assay: Antifungal activity against Cryptococcus neoformans H99 by CLSI M27-A3 broth microdilution method. Type of assay: functional. To be noted: var grubii H99. In a few lines: as §1
The test system of the next assay is LLC-PK1. Kind of assay: Renoprotective activity in pig LLC-PK1 cells assessed as inhibition of cisplatin-induced damage by measuring cell viability up to 100 uM preincubated for 24 hrs followed by addition of Ez-Cytox reagent and measured after 2 hrs relative to control. Type of assay: functional, Sus scrofa. Put shortly: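 LLC-PK1 pig kidney epithelial cells were cultured in DMEM with 10% FBS, 1% penicillin/streptomycin and 4 mM L-glutamine at 37 °C, 5% CO2. Cells were seeded at 1 × 10^4 per well and allowed to adhere for 2 h. Test sample and/or 25 μM cisplatin were added and incubated for 24 h. Medium was replaced with serum-free medium plus Ez-Cytox for 2 h at 37 °C, then absorbance was read at 450 nm. N-acetyl cysteine was the positive control.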

For another assay, the system named is Escherichia coli. Kind of assay: Antibacterial activity against Escherichia coli DH10B by EUCAST method. It counts as functional. To be noted: K-12 substr. DH10B. In a few lines:
as §2

Calls of active or inactive are those of the source. The rule behind the calls is not given here.

By MIC is commonly meant the lowest concentration found to suppress growth. Read a high MIC as weaker potency.

For the molecule `C[C@@H]1O[C@@H](Oc2ccc3c(=O)c(-c4ccc(O)cc4)coc3c2)[C@H](O)[C@H](O)[C@H]1O`, the MIC against Candida albicans, in the assay on Staphylococcus aureus, in the assay with Cryptococcus neoformans and in the assay on Escherichia coli was greater than 100 µg/mL in each case. In addition, the Activity with LLC-PK1 was greater than 80%.

For `CO[C@@H]1[C@@H](O)[C@H](C)O[C@@H](Oc2ccc(-c3coc4cc(O[C@@H]5O[C@@H](C)[C@H](O)[C@@H](O)[C@H]5O)cc(O)c4c3=O)cc2)[C@@H]1O`, the MIC in the assay with Candida albicans, against Staphylococcus aureus, in the assay with Cryptococcus neoformans and in the assay with Escherichia coli was greater than 100 µg/mL each time.

For the molecule `C[C@@H]1O[C@@H](Oc2ccc(-c3coc4cc(O[C@@H]5O[C@@H](C)[C@H](O)[C@@H](O)[C@H]5O)ccc4c3=O)cc2)[C@H](O)[C@H](O)[C@H]1O`, the MIC with Candida albicans, with Staphylococcus aureus, against Cryptococcus neoformans and with Escherichia coli was greater than 100 µg/mL in each case. Besides, the outcome in the assay on LLC-PK1 (Sus scrofa) was Active.

As to `C[C@@H]1O[C@@H](Oc2ccc(-c3coc4cc(O[C@@H]5O[C@@H](C)[C@H](O)[C@@H](O)[C@H]5O)cc(O)c4c3=O)cc2)[C@H](O)[C@H](O)[C@H]1O`, the minimal inhibitory concentration (MIC) in the assay on Candida albicans, in the assay with Staphylococcus aureus, with Cryptococcus neoformans and against Escherichia coli was greater than 100 µg/mL in each case. Moreover, in the assay with LLC-PK1 (Sus scrofa), the result was Active.

Take `CO[C@@H]1[C@@H](O)[C@H](C)O[C@@H](Oc2ccc(-c3coc4cc(O[C@@H]5O[C@@H](C)[C@H](O)[C@@H](OC)[C@H]5O)ccc4c3=O)cc2)[C@@H]1O`: the MIC in the assay on Candida albicans, in the assay on Staphylococcus aureus, in the assay with Cryptococcus neoformans and against Escherichia coli was greater than 100 µg/mL in each case. The result in the assay with LLC-PK1 (Sus scrofa) was Active.

As to `O=c1c(-c2ccc(O)cc2)coc2cc(O)ccc12` [DAIDZEIN], the minimum inhibitory concentration (MIC) with Candida albicans, against Staphylococcus aureus, in the assay on Cryptococcus neoformans and against Escherichia coli was greater than 100 µg/mL each time. For the same molecule, in the assay on LLC-PK1 (Sus scrofa), the result was Active.

On to `C[C@@H]1O[C@@H](Oc2cc(O)c3c(=O)c(-c4ccc(O)cc4)coc3c2)[C@H](O)[C@H](O)[C@H]1O`, for which the minimal inhibitory concentration (MIC) against Candida albicans, in the assay with Staphylococcus aureus, against Cryptococcus neoformans and against Escherichia coli was greater than 100 µg/mL each time. Moreover, the outcome in the assay on LLC-PK1 (Sus scrofa) was Active.

With `CO[C@@H]1[C@@H](O)[C@H](C)O[C@@H](Oc2ccc(-c3coc4cc(O[C@@H]5O[C@@H](C)[C@H](O)[C@@H](OC)[C@H]5O)cc(O)c4c3=O)cc2)[C@@H]1O`, the MIC against Candida albicans, in the assay with Staphylococcus aureus, against Cryptococcus neoformans and with Escherichia coli was greater than 100 µg/mL in each case. Besides, the outcome in the assay with LLC-PK1 (Sus scrofa) was Active.

Take `COc1cc2c(=O)c(-c3ccc(O)cc3)coc2cc1O[C@@H]1O[C@@H](C)[C@H](O)[C@@H](O)[C@H]1O`: the MIC with Candida albicans, in the assay on Staphylococcus aureus, in the assay on Cryptococcus neoformans and in the assay on Escherichia coli was greater than 100 µg/mL each time.

Consider `O=c1c(-c2ccc(O)cc2)coc2cc(O[C@@H]3O[C@H](CO)[C@@H](O)[C@H](O)[C@H]3O)cc(O)c12` [GENISTIN], for which the minimum inhibitory concentration (MIC) against Candida albicans, in the assay with Staphylococcus aureus, with Cryptococcus neoformans and with Escherichia coli was greater than 100 µg/mL in each case. Besides, the outcome with LLC-PK1 (Sus scrofa) was Active.

In the case of `O=c1c(-c2ccc(O)cc2)coc2cc(O[C@@H]3O[C@H](CO)[C@@H](O)[C@H](O)[C@H]3O)ccc12` [DAIDZIN], the MIC against Candida albicans, against Staphylococcus aureus, in the assay with Cryptococcus neoformans and against Escherichia coli was greater than 100 µg/mL throughout. For the same molecule, in the assay with LLC-PK1, the Activity is greater than 80%.
